Results taken from ChEMBL document CHEMBL3352199, “Biological evaluation of halogenated thiazolo[3,2-a]pyrimidin-3-one carboxylic acid derivatives targeting the YycG histidine kinase” (Eur J Med Chem, 2014).
Values after ≈ are worked out from the molar mass of the structure shown. Active and inactive are the calls of the source.

Tests used:
[1] = system: Staphylococcus epidermidis; assay: Antimicrobial activity against Staphylococcus epidermidis ATCC 35984 after 12 to 16 hrs by broth micro-dilution method; type: functional
Summary of the method: (§1)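 Broth micro-dilution in tubes per CLSI. Serial twofold dilutions in Mueller-Hinton broth, top final concentration 200. The inoculum was 6 h cultures adjusted to 0.5 McFarland. Incubated 37 °C 12–16 h. MIC is the lowest concentration with no visible growth by eye. Growth control (no drug) and sterility control (uninoculated broth) were included.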

[2] = system: Staphylococcus epidermidis; assay: Antimicrobial activity against Staphylococcus epidermidis ATCC 12228 after 12 to 16 hrs by broth micro-dilution method; type: functional; summary of the method: as §1
[3] = system: Escherichia coli; assay: Antimicrobial activity against Escherichia coli ATCC 25922 after 12 to 16 hrs by broth micro-dilution method; type: functional; summary of the method: as §1
[4] = system: Shigella flexneri; assay: Antimicrobial activity against Shigella flexneri 301 after 12 to 16 hrs by broth micro-dilution method; type: functional; summary of the method: as §1
[5] = system: Staphylococcus epidermidis; assay: Antibiofilm activity against Staphylococcus epidermidis ATCC 35984 at 50 uM after 18 hrs by crystal violet staining method; type: functional, organism-based
Summary of the method: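 S. epidermidis ATCC35984 suspension seeded in microtiter wells, 37 °C 6 h to form young biofilm. PBS-washed ×4, then fresh TSB with graded compound dilutions, 37 °C 18 h. Washed, methanol-fixed 15 min, air-dried, crystal violet stained, OD570 read. Cut-off ODc = mean OD570 of negative control + 3×SD (0.28); triplicate.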

[6] = Hemolytic activity in human erythrocytes at 100 uM after 1 hr by spectrophotometry; type: ADME, cell-based; conditions: erythrocyte, 50 µM, in the assay text read “50 uM” for “100 uM”
Summary of the method: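 Healthy human erythrocytes exposed to compounds. After incubation, centrifuged at 350 × g for 10 min, and hemolysis read as supernatant absorbance at 570 nm. DMSO (0.1%) served as negative control and Triton X-100 (1%) as positive control.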

[7] = system: Staphylococcus aureus; assay: Antimicrobial activity against Staphylococcus aureus ATCC 25923 after 12 to 16 hrs by broth micro-dilution method; type: functional; summary of the method: as §1
[8] = Inhibition of recombinant YycG kinase HK domain autophosphorylation activity (unknown origin) expressed in Escherichia coli BL21 (DE3) preincubated for 30 mins by ATP-Luminescence assay
Summary of the method: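 YycG HATPase_c + HisKA domains, expressed in E. coli BL21(DE3), purified on Ni-NTA. Protein at 0.13 mmol/L pre-incubated with serial compound dilutions in 40 mmol/L Tris pH 8.0, 20 mmol/L MgCl₂, 0.1 mg/mL BSA, 25 °C 30 min. ATP 4 mmol/L added, 30 min at 25 °C. Remaining ATP measured by Kinase-Glo luminescence. IC50 fitted from phosphorylation-inhibition rates.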

SMILES | MIC [1] | MIC [2] | MIC [3] | MIC [4] | Activity [5] | Activity [6] | MIC [7] | IC50 [8]
CCOC(=O)C1=C(C)N=c2s/c(=C\c3ccc(OCC(=O)O)cc3)c(=O)n2C1c1ccc(Cl)cc1 (configuration not stated) | 200 µM (≈ 103 µg/mL) | 200 µM (≈ 103 µg/mL) | > 200 µM | > 200 µM | inactive | Non-toxic |  | 
COc1ccc(C2C=C(c3ccccc3)N=c3s/c(=C\c4ccc(-c5cccc(C(=O)O)c5)o4)c(=O)n32)cc1 (configuration not stated) | 1.56 µM (≈ 0.834 µg/mL) | 6.25 µM (≈ 3.34 µg/mL) | > 200 µM | > 200 µM | inactive | Non-toxic | 6.25 µM (≈ 3.34 µg/mL) | 49.9 µM
CCOC(=O)C1=C(C)N=c2s/c(=C\c3ccc(-c4cccc(C(=O)O)c4)o3)c(=O)n2C1c1ccc(OC)cc1 (configuration not stated) | 6.25 µM (≈ 3.4 µg/mL) |  | > 200 µM | > 200 µM | inactive | Non-toxic |  | 
CCOC(=O)C1=C(C)N=c2s/c(=C\c3ccc(OCC(=O)O)c(OC)c3)c(=O)n2C1c1ccc(OC)cc1 (configuration not stated) | 50 µM (≈ 26.9 µg/mL) | 50 µM (≈ 26.9 µg/mL) | > 200 µM | > 200 µM | inactive |  |  | 
CCOC(=O)C1=C(c2ccccc2)N=c2s/c(=C\c3ccc(-c4cccc(C(=O)O)c4)o3)c(=O)n2C1c1ccc([N+](=O)[O-])cc1 (configuration not stated) | 1.56 µM (≈ 0.97 µg/mL) | 3.12 µM (≈ 1.94 µg/mL) | > 200 µM | > 200 µM | inactive | Non-toxic | 25 µM (≈ 15.5 µg/mL) | 
CCOC(=O)C1=C(c2ccccc2)N=c2s/c(=C\c3ccc(-c4cccc(C(=O)O)c4)o3)c(=O)n2C1c1ccccc1 (configuration not stated) | 200 µM (≈ 115 µg/mL) | 200 µM (≈ 115 µg/mL) | > 200 µM | > 200 µM | inactive | Non-toxic |  | 
CCOC(=O)C1=C(c2ccccc2)N=c2s/c(=C\c3ccc(-c4ccc(C(=O)O)cc4)o3)c(=O)n2C1c1ccc(OC)cc1 (configuration not stated) | 6.25 µM (≈ 3.79 µg/mL) | 6.25 µM (≈ 3.79 µg/mL) | > 200 µM | > 200 µM | inactive | Non-toxic |  | 
O=C(O)c1cccc(-c2ccc(/C=c3\sc4n(c3=O)C(c3ccc(F)cc3)C=C(c3ccccc3)N=4)o2)c1 (configuration not stated) | 6.25 µM (≈ 3.27 µg/mL) | 3.12 µM (≈ 1.63 µg/mL) | > 200 µM | > 200 µM | Active | Non-toxic | 6.25 µM (≈ 3.27 µg/mL) | 
CCOC(=O)C1=C(c2ccccc2)N=c2s/c(=C\c3ccc(-c4cccc(C(=O)O)c4)o3)c(=O)n2C1c1ccc(OC)cc1 (configuration not stated) | 3.12 µM (≈ 1.9 µg/mL) | 3.12 µM (≈ 1.9 µg/mL) | > 200 µM | > 200 µM | Active | Non-toxic |  | 
CCOC(=O)C1=C(c2ccccc2)N=c2s/c(=C\c3ccc(-c4cccc(C(=O)O)c4)o3)c(=O)n2C1c1ccc2c(c1)OCO2 (configuration not stated) | 6.25 µM (≈ 3.88 µg/mL) | 6.25 µM (≈ 3.88 µg/mL) | > 200 µM | > 200 µM | Active | Non-toxic | 6.25 µM (≈ 3.88 µg/mL) | 14 µM
CCOC(=O)C1=C(c2ccccc2)N=c2s/c(=C\c3ccc(OCC(=O)O)cc3)c(=O)n2C1c1ccc(Cl)cc1 (configuration not stated) | 3.12 µM (≈ 1.8 µg/mL) | 3.12 µM (≈ 1.8 µg/mL) | > 200 µM | > 200 µM | inactive | Non-toxic |  | 
O=C(O)c1cccc(-c2ccc(/C=c3\sc4n(c3=O)C(c3ccc(Cl)cc3)C=C(c3ccccc3)N=4)o2)c1 (configuration not stated) | 1.56 µM (≈ 0.841 µg/mL) | 6.25 µM (≈ 3.37 µg/mL) | > 200 µM | > 200 µM | Active | Non-toxic | 3.12 µM (≈ 1.68 µg/mL) | 55.6 µM
CCOC(=O)C1=C(c2ccccc2)N=c2s/c(=C\c3ccc(-c4ccc(C(=O)O)cc4)o3)c(=O)n2C1c1ccc(F)cc1 (configuration not stated) | 6.25 µM (≈ 3.72 µg/mL) | 6.25 µM (≈ 3.72 µg/mL) | > 200 µM | > 200 µM | Active | Non-toxic | 6.25 µM (≈ 3.72 µg/mL) | 
CCOC(=O)C1=C(C)N=c2s/c(=C\c3ccc(OCC(=O)O)cc3)c(=O)n2C1c1ccc(OC)cc1 (configuration not stated) | 50 µM (≈ 25.4 µg/mL) | 50 µM (≈ 25.4 µg/mL) | > 200 µM | > 200 µM | inactive | Non-toxic |  | 
CCOC(=O)C1=C(c2ccccc2)N=c2s/c(=C\c3ccc(OCC(=O)O)c(OC)c3)c(=O)n2C1c1ccc(Cl)cc1 (configuration not stated) | 200 µM (≈ 121 µg/mL) | 200 µM (≈ 121 µg/mL) | > 200 µM | > 200 µM | inactive |  |  | 
CCOC(=O)C1=C(c2ccccc2)N=c2s/c(=C\c3ccc(-c4cccc(C(=O)O)c4)o3)c(=O)n2C1c1ccc(F)cc1 (configuration not stated) | 6.25 µM (≈ 3.72 µg/mL) | 3.12 µM (≈ 1.86 µg/mL) | > 200 µM | > 200 µM | Active | Non-toxic | 6.25 µM (≈ 3.72 µg/mL) | 
Cc1nnc(SCC2=C(C(=O)O)N3C(=O)[C@@H](NC(=O)Cn4cnnn4)[C@H]3SC2)s1 [CEFAZOLIN] | 17.6 µM (≈ 8 µg/mL) | 17.6 µM (≈ 8 µg/mL) |  |  |  |  | 17.6 µM (≈ 8 µg/mL) | 
CCOC(=O)C1=C(c2ccccc2)N=c2s/c(=C\c3ccc(-c4cccc(C(=O)O)c4)o3)c(=O)n2C1c1ccc(O)cc1 (configuration not stated) | 50 µM (≈ 29.6 µg/mL) | 50 µM (≈ 29.6 µg/mL) | > 200 µM | > 200 µM | inactive | Non-toxic |  | 
CCOC(=O)C1=C(c2ccccc2)N=c2s/c(=C\c3ccc(-c4ccc(C(=O)O)cc4)o3)c(=O)n2C1c1ccc(Cl)cc1 (configuration not stated) | 6.25 µM (≈ 3.82 µg/mL) | 3.12 µM (≈ 1.91 µg/mL) | > 200 µM | > 200 µM | Active | Non-toxic | 6.25 µM (≈ 3.82 µg/mL) | 
CCOC(=O)C1=C(c2ccccc2)N=c2s/c(=C\c3ccc(-c4cccc(C(=O)O)c4)o3)c(=O)n2C1c1ccc(Cl)cc1 (configuration not stated) | 1.56 µM (≈ 0.953 µg/mL) | 3.12 µM (≈ 1.91 µg/mL) | > 200 µM | > 200 µM | Active | Non-toxic | 6.25 µM (≈ 3.82 µg/mL) | 12.7 µM
